Sampled rows, rich in hits. Any-hit rate of the full collection: about 4.4%.
MPTP block: mitochondrial permeability transition pore inhibitors, primary screen, biochemical, isolated mouse mitochondria, absorbance | Ca2+ swelling absorbance, 30 min | inhibition, % at 10 µM | actives 1.4% (n = 360,000);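 active means inhibition of 50% or more, scaled per plate between neutral and stimulator controls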;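 further: 0% = DMSO wells given calcium and 100% = 1 mM EGTA wells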
GRIN3A LBD mod: binders of NR3A ligand-binding domain, primary screen, biophysical, differential scanning fluorimetry, uHTS; Glutamate receptor ionotropic, NMDA 3A (GRIN3A) ligand-binding domain; NR3A LBD differential scanning fluorimetry, Tm shift; 0% = protein alone, 100% = glycine-bound protein; Tm shift relative to glycine control, % at 25 µM; actives 2.5% (n = 340,000);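 active means melting temperature shift of at least 10% of the positive control shift, at one fixed dose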
EBI2 antag: EBI2 receptor antagonists, beta-arrestin recruitment, primary screen, cell-based, luminescence, 7a,25-OHC stimulation, uHTS. 7a,25-OHC stimulated. actives 0.81% (n = 360,000). inhibition, % at 5 µM; in the data active means inhibition above about 38%;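 further: enzyme fragment complementation signal reports receptor beta-arrestin coupling in cells; 0% = agonist plus DMSO wells and 100% = wells without agonist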
Target sequence (P32249 whole entry, looked up, the tested form may be a part): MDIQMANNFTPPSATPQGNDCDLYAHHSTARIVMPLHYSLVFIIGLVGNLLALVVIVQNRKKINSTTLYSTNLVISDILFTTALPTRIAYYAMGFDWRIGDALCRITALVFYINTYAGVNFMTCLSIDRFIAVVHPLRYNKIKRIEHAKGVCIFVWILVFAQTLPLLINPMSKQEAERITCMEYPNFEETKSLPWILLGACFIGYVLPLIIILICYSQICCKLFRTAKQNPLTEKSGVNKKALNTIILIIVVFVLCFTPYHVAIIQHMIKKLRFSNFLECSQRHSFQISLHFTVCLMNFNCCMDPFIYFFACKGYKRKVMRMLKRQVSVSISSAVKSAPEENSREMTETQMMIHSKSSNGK
SENP1 inh: human SENP1 catalytic domain inhibitors, primary screen, biochemical, FRET, uHTS. recombinant SENP1 catalytic domain, CyPet-SUMO1-YPet FRET cleavage. inhibition, % at 10 µM. actives 0.21% (n = 360,000). AID 624204, 2012;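 active means inhibition at least 30% at 10 µM, raw YFP signal under a set limit, fluorescence ratio 0.5 to 1.5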;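 further: 0% = enzyme with DMSO and 100% = no enzyme wells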
Target sequence (Q9P0U3 419-644 limits assumed): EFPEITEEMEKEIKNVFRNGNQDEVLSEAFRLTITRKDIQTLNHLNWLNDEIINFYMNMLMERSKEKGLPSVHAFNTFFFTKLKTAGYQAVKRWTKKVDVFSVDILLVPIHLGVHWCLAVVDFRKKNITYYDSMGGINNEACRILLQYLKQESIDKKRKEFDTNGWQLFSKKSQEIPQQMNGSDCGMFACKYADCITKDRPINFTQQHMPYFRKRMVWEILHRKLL
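Assay system: hSENP1 catalytic domain, recombinant. Amount: SENP1 enzyme, 20 pM final. Schedule: 50 min reaction, RT, dark. Technique: FRET, CFP and YFP emission. Control set: no-enzyme wells low, DMSO-plus-enzyme wells high control.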
* = called active by the depositor; . = no result shown.

SMILES	MPTP block	GRIN3A LBD mod	EBI2 antag	SENP1 inh
CCOC(=O)c1nc(Nc2cc(Cl)ccc2OC)c2ccccc2n1	0	10*	-23	-5
Cc1cc2c(cc1C)CSC(c1ccccc1O)SC2	6	12*	7	-2
COc1ccc(CN(C2CC2)S(=O)(=O)c2ccccc2Br)cc1	-1	13*	1	1
COc1ccc(-c2nc(-c3ccc(NC(=O)c4ccc(Br)o4)cc3)no2)cc1OC	0	26*	-29	-1
C=CCSc1nc2ccccc2n1C(=O)/C=C/c1ccc(OC)c(OC)c1	0	-29	46*	1
COc1ccc([N+](=O)[O-])cc1NC(=O)C(C)N(C)Cc1ccc(Br)cc1 (stereo unspecified)	10	-5	37	2
CCCCNC(=O)C1=C(N)C(C(=O)Nc2ccc(C)c(S(=O)(=O)N3CCCCC3)c2)SC1=Nc1ccc(C)cc1C (stereo unspecified)	10	24*	12	-53
CCN(Cc1ccccc1)S(=O)(=O)c1ccc(C(=O)N(CCCN(C)C)c2nc3ccc(F)cc3s2)cc1	3	-1	8	2
O=[N+]([O-])c1c(Nc2ccc(O)cc2)cc(Cl)c2nonc12	2	-7	94*	-1
COC(=S)Nc1cccc(C(F)(F)F)c1	3	-1	17	3
CCCCCCCOc1ccc(OC(=O)c2ccncc2)cc1	4	2	9	2
Cc1ccc(C)c(C(=O)N2CCN(c3ncccn3)CC2)c1	0	2	4	2
CCCCNC(=O)CC1Nc2ccccc2NC1=O (stereo unspecified)	-1	20*	-3	-58
COc1ccc(NC(=O)c2ccc(F)cc2)cc1S(=O)(=O)Nc1cc(C)ccc1Br	-14	21*	-6	3
Cc1ccc(NC(=S)NCc2ccc(Cl)cc2)c(C)c1	3	0	8	4
O=C(CN(Cc1ccco1)Cc1ccco1)Nc1cc(S(=O)(=O)N2CCCCC2)ccc1Cl	0	0	9	-3
CC(=O)Nc1ccc(S(=O)(=O)Nc2nc3ccccc3nc2Nc2ccc3ccccc3c2)cc1	5	34*	-9	-27
NC1=NC2(CCCCC2)N(c2ccc(F)cc2)C(N)=N1	-1	20*	7	0
COc1cc(NC(=O)c2cccc(C)c2)ccc1NC(=O)c1cc2ccccc2o1	1	33*	12	-34
COC(=O)C(/C=N/OCc1ccc([N+](=O)[O-])cc1)NC(=O)c1cccc(Cl)c1 (stereo unspecified)	3	-2	-3	1
O=c1[nH]nc(CNc2ccc(C(F)(F)F)cc2)c2ccccc12	0	-1	21	2
S=C(NCCc1ccccc1)Nc1ccc(Nc2ccccc2)cc1	1	23*	2	0
COc1ccc(C(=O)Nc2cccc(OC)c2)cc1	-2	-40	11	-1
CCCN1C2=NCCN2c2cc(C)c(C)cc21	-1	-1	1	0
CN1/C(=C\C(=O)Nc2ccc(Br)cc2)C(C)(C)c2ccccc21	28	19*	-3	-2
SMILES	MPTP block	GRIN3A LBD mod	EBI2 antag	SENP1 inh
CC(=O)N1CCN(c2ccc(NC(=O)c3ccc(Cl)c([N+](=O)[O-])c3)cc2)CC1	0	15*	5	-1
Cc1ccc(CN(C)C(=O)c2ccc(S(=O)(=O)N(C)c3ccccc3)cc2)o1	1	22*	1	1
COc1ccc(/C=C/C(=O)c2oc3ccc(F)cc3c2C)cc1	4	13*	24	-97
O=C(Nc1nnc(-c2ccncc2)s1)Nc1ccccc1F	0	-1	-1	-78
COc1cccc(CC(NC(C)=O)C(=O)NC2CCN(C(=O)C3CCCCC3)CC2)c1OC (stereo unspecified)	-1	0	3	1
O=C(Nc1ccncc1)C1c2ccccc2Oc2ccccc21	3	0	0	-1
COc1ccc(S(=O)(=O)N2CCCCC2)cc1NC(=O)Cn1cnc2ccccc2c1=O	0	2	-8	0
CCCCc1ccc(NC(=S)Nc2ccc(Nc3ccc(OC)cc3)cc2)cc1	28	12*	10	0
CC(=O)c1ccc(Oc2cc(C)nc(N3CCOCC3)n2)cc1	1	-1	-6	0
COc1ccc(C(C(=O)NC(C)(C)C)n2c(-c3ccc(=O)[nH]c3)nc3ccccc32)cc1 (stereo unspecified)	7	.	1	-1
COc1ccc(-c2nn(CCC(=O)O)cc2/C=N/NC(N)=S)cc1	-1	1	-11	1
CCOc1ccc(NC(=O)c2ccc(NC(=S)NC3CC3)cc2)cc1	2	31*	2	0
CCc1c(-c2ccc(Br)cc2)ncn1Cc1cccc(-c2ccccc2)c1	3	.	1	1
COc1cc(/C=N/NC(=O)c2sc(N)c(C#N)c2C)cc(Br)c1O	-1	16*	-9	2
CCOC(=O)Cc1csc(NC(=O)NC2(C(F)(F)F)Oc3cc(Cl)c(Cl)cc3O2)n1	6	11*	3	2
O=C(Nc1ccccc1C(=O)O)c1cccc(NC(=O)c2ccc(Br)o2)c1	0	2	-5	-1
CN1CCC(CNC(=O)Nc2csc3ccccc23)CC1	1	1	-12	-20
COC(=O)CCC1(C(N)=O)CCC(=O)c2ccccc21 (stereo unspecified)	0	13*	0	-6
Cc1cc(C)n(-c2ccc(C(=O)OCC(=O)NCc3ccco3)cc2)n1	-1	21*	1	0
Cc1nn(Cc2c(F)c(F)c(F)c(F)c2F)c(C)c1NC(=O)c1ccc(COc2ccc(Cl)cc2Cl)o1	7	1	30	2
O=C1CC(c2ccccc2)CN1C(=O)c1ccccc1 (stereo unspecified)	3	13*	-1	4
Cc1cc(NC(=O)CSCC(=O)Nc2ccc(C)c(C)c2)no1	4	0	-4	-1
Cc1ccc(C)c(S(=O)(=O)N2CCN(C(=O)c3cnccn3)CC2)c1	-1	0	4	4
C=CCNC(=O)c1ccccc1NC(=O)c1ccc(Cl)c(S(=O)(=O)Nc2ccccc2)c1	4	14*	10	0
Oc1c(Cl)cc(Cl)cc1C=Nc1ccc2c(c1)OCCO2	3	0	3	-25
Cc1cc(-c2cc(-c3ccccc3)on2)nc(NC2CCCC2)n1	3	-23	24	1
Cc1cc(O)c(C(C)C)cc1C1(c2cc(C(C)C)c(O)cc2C)OC(=O)c2ccccc21	24	11*	15	0
O=C(N/N=C/c1c[nH]c2ccccc12)c1ccccc1	0	18*	-6	0

Screening results (PubChem)
